In ChEMBL document CHEMBL1148508, “Design and synthesis of phosphotyrosine peptidomimetic prodrugs” (J Med Chem, 2006) one finds IC50 and GI50 data, which are given here for six molecules.

In experiment [1] the test system is Jurkat. Kind of experiment: Inhibition of NFAT-mediated luciferase gene transcription in human jurkat J77 cell line after 6 hrs. The class given is functional, cell-based. The method, boiled down: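 Jurkat J77 cells electroporated (300 V, 800 μF) with NFAT-luciferase plasmid (four NFAT sites), grown 24 h in FBS-RPMI. Pretreated 1 h with compound (0.1-1000 μM, DMSO stocks), then stimulated with PMA plus anti-CD3 (2 μg/well) for 6 h. Lysate luciferase read; sigmoidal fit of RLU vs log concentration, IC50 = 50% drop versus DMSO control; mean ± S.E., n = 4.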

The subject of experiment [2] is Panel NCI-62 (62 carcinoma cell lines). Kind of experiment: Antiproliferative activity against human NCI62 cell line after 48 hrs. The class given is functional. An outline of the steps: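 NCI 60-panel screen (62 cell lines): cells grown 24 h in supplemented RPMI 1640, then exposed to drug 48 h at 5 concentrations, 10^-8 to 10^-4 M. Stopped with cold trichloroacetic acid, fixed, sulforhodamine B stained, bound dye solubilized and absorbance read. Growth inhibition from time-zero, control and treated absorbances; GI50 as mean ± S.D. across 62 lines.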

The IC50 is the point on the concentration scale where inhibition reaches its midpoint. The term GI50 denotes the concentration giving 50% growth inhibition. A lower GI50 goes with more potent growth inhibition. In turn, `CC(NC(=O)Cc1ccc(OP(=O)(OCc2ccc([N+](=O)[O-])o2)N(C)CCCCCl)cc1)c1ccc(OCC2CCCCC2)c(C(N)=O)c1` (stereo not given) came in with an IC50 in experiment [1] of 9 µM. The molecule further yielded a concentration for 50% growth inhibition (GI50) in experiment [2] of 3 µM.
The corresponding values for `CC(NC(=O)c1ccc(NP(=O)(OCc2ccc([N+](=O)[O-])o2)N(C)CCCCCl)cc1)c1ccc(OCC2CCCCC2)c(C(N)=O)c1` (stereo not given) are 16 µM and 18 µM.
The corresponding values for `CC(NC(=O)c1ccc(OP(=O)(OCc2ccc([N+](=O)[O-])o2)N(C)CCCCCl)cc1)c1ccc(OCC2CCCCC2)c(C(N)=O)c1` (stereo not given) are 31 µM and 12 µM.
In experiment [1], `CC(=O)N[C@@H](Cc1ccc(NP(=O)(OCc2ccc([N+](=O)[O-])o2)N(C)CCCCCl)cc1)C(=O)NC(C)c1ccc(OCC2CCCCC2)c(C(N)=O)c1` (stereo not given in full) showed a half-maximal inhibitory concentration (IC50) of 28 µM. This counts as double-digit micromolar.
Still for that read-out and setting: under `CC(NC(=O)Cc1ccc(NP(=O)(OCc2ccc([N+](=O)[O-])o2)N(C)CCCCCl)cc1)c1ccc(OCC2CCCCC2)c(C(N)=O)c1` (stereo not given) stands 20 µM.
`CC(=O)N[C@@H](Cc1ccc(OP(=O)(OCc2ccc([N+](=O)[O-])o2)N(C)CCCCCl)cc1)C(=O)NC(C)c1ccc(OCC2CCCCC2)c(C(N)=O)c1` (stereo not given in full) came in with an IC50 in experiment [1] of 21 µM. This molecule registered a GI50 in experiment [2] of 6 µM.
